Assay [1] concerns HepG2. The experiment in a line: Cytotoxicity against human HepG2 cells by MTT assay. Type of assay: functional, cell-based. A general note: Formazan colour is commonly taken as a measure of viable cells.
The test system of assay [2] is MCF7. The experiment in a line: Cytotoxicity against human MCF7 cells by MTT assay. Type of assay: functional, cell-based.
Assay [3] can be described thus: Cytotoxicity against human MDA-MB-23 cells by MTT assay. The format is functional, cell-based.
The test system of assay [4] is A549. Description: Cytotoxicity against human A549 cells by MTT assay. Type of assay: functional, cell-based.
For assay [5], the system named is RAW264.7. The experiment in a line: Inhibition of LPS-induced iNOS expression in mouse RAW264.7 cells at 10 uM by immunoblot analysis relative to control. Type of assay: functional. A digest of the protocol:
(§1)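 Murine RAW 264.7 macrophages were grown in DMEM with 10% heat-inactivated FBS at 37 °C and 5% CO2. Test agent (10 µM) was added 5 min before LPS (0.01 µg/mL), followed by 16 h incubation. Lysates were cleared at 20000g, and equal protein was run on SDS-PAGE and PVDF. Blots used anti-iNOS or anti-COX-2 (1:1000, 180 min RT), ECL, and a β-actin reprobe. Densitometry was expressed relative to LPS-alone (100%), as mean ± SEM, n = 6.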
(In general: A western blot detects proteins with antibodies after separation by electrophoresis.)

In assay [6] the test system is RAW264.7. The experiment in a line: Inhibition of LPS-induced COX2 expression in mouse RAW264.7 cells at 10 uM by immunoblot analysis relative to control. Type of assay: functional. A digest of the protocol:
as §1

Assay [7] deals with HepG2. Description: Cytotoxicity against human HepG2 cells at 20 ug/mL by MTT assay. Type of assay: functional. Particulars: read-out: GI.
For assay [8], the system named is MCF7. The experiment in a line: Cytotoxicity against human MCF7 cells at 20 ug/mL by MTT assay. Particulars: read-out: GI. Type of assay: functional.
Assay [9] concerns A549. Description: Cytotoxicity against human A549 cells at 20 ug/mL by MTT assay. To be noted: read-out: GI. The format is functional.
Assay [10] relates to HepG2. The experiment in a line: Cytotoxicity against human HepG2 cells at 0.5 ug/mL by MTT assay. To be noted: read-out: GI. Type of assay: functional.
Assay [11] relates to MCF7. Description: Cytotoxicity against human MCF7 cells at 0.5 ug/mL by MTT assay. The format is functional. Particulars: read-out: GI.
Assay [12] in a line: Cytotoxicity against human MDA-MB-23 cells at 0.5 ug/mL by MTT assay. Type of assay: functional. To be noted: read-out: GI.
Assay [13] concerns A549. The experiment in a line: Cytotoxicity against human A549 cells at 0.5 ug/mL by MTT assay. Type of assay: functional. To be noted: read-out: GI.

The source of these data is ChEMBL document CHEMBL1144760, “Oxygenated cembranoids from a Formosan soft coral Sinularia gibberosa” (J Nat Prod, 2008).

SMILES strings stand for the structures. Activity calls are given as the source filed them. The calls are words filed in the database; no cut-off is given here.

What is called IC50 is the concentration that gives 50% inhibition. Read a low IC50 as inhibition by little substance. Take `C/C1=C/C=C(\C(C)C)[C@@H](O)C[C@]2(C)O[C@@H]2CC/C(C)=C/CC1`: the IC50 (in the assay on HepG2 [1]; with MCF7 [2]; in assay [3]; with A549 [4]) was more than 20 µg/mL in each case. Further, the iNOS protein level (% of LPS control) at 10 µM in the assay on RAW264.7 [5] turned out to be 76.2%. Besides, the COX-2 protein level (% of LPS control) at 10 µM with RAW264.7 [6] stood at 54%. Also, the inhibition of growth at 20 µg/mL turned out to be 45.5% in the assay on HepG2 [7], 33.4% in the assay on MCF7 [8] and 27.2% with A549 [9].
Take `CC(=O)O[C@H]1C2=C(C(C)C)C=C(O2)[C@@H](C)CC/C=C(\C)CC[C@@H]2O[C@]21C` (relative stereo) [GIBBEROSENE A]: the IC50 (in the assay on HepG2 [1]; with MCF7 [2]; in assay [3]; in the assay on A549 [4]) was more than 20 µg/mL each time. The inhibition of growth at 20 µg/mL in the assay with HepG2 [7] was less than 20%; in the assay with MCF7 [8] it was 41.3%.
For `CC(=O)O[C@H]1C/C(C(C)C)=C/C=C(/C)CC/C=C(\C)CC[C@@H]2O[C@@]12C` (relative stereo) [GIBBEROSENE B], the IC50 (in the assay on HepG2 [1]; with MCF7 [2]; in [3]; in the assay on A549 [4]) was more than 20 µg/mL throughout. Moreover, the outcome with RAW264.7 [5] and in the assay with RAW264.7 [6] was inactive. Moreover, the inhibition of growth at 20 µg/mL in the assay on HepG2 [7] was 24%; with MCF7 [8] it was 21.5%.
As for `C/C1=C\CC[C@]2(C)O[C@H]2/C=C(\C(C)C)C[C@H](O)[C@]2(C)O[C@H]2CC1` (relative stereo) [GIBBEROSENE C], the IC50 (with HepG2 [1]; in the assay on MCF7 [2]; in assay [3]; with A549 [4]) was more than 20 µg/mL each time.
With `CC(=O)O[C@H]1/C=C(C(C)C)\C=C\[C@@](C)(O)CC/C=C(\C)CC[C@@H]2O[C@@]12C` (relative stereo) [GIBBEROSENE D], the IC50 (in the assay with HepG2 [1]; in the assay on MCF7 [2]; in assay [3]; in the assay on A549 [4]) was more than 20 µg/mL throughout.
For the molecule `CC(=O)O[C@@H]1/C(C)=C/C[C@H](O)/C(C)=C/CC/C(C)=C\C=C(/C(C)C)[C@H]1OC(C)=O` (relative stereo) [GIBBEROSENE E], the IC50 (in the assay on HepG2 [1]; in the assay with MCF7 [2]; in assay [3]; in the assay on A549 [4]) was more than 20 µg/mL each time. The inhibition of growth at 20 µg/mL with HepG2 [7] is 31.3%; in the assay on MCF7 [8], 21%; in the assay with A549 [9], 25.8%.
With `CC(=O)O[C@@H]1/C(C)=C/CC/C(C)=C/[C@H](O)C/C(C)=C\C=C(/C(C)C)[C@H]1OC(C)=O` (relative stereo) [GIBBEROSENE F], the IC50 (with HepG2 [1]; in the assay on MCF7 [2]; in assay [3]; in the assay with A549 [4]) was more than 20 µg/mL each time.
`COc1cccc2c1C(=O)c1c(O)c3c(c(O)c1C2=O)C[C@@](O)(C(=O)CO)C[C@@H]3O[C@H]1C[C@H](N)[C@H](O)[C@H](C)O1` [DOXORUBICIN]: the inhibition of growth at 0.5 µg/mL in the assay on HepG2 [10] is 66.9%; in the assay on MCF7 [11], 51.6%; in assay [12], 66.6%; with A549 [13] it was 73.2%.
Turning to `C/C1=C/C=C(\C(C)C)CC/C(C)=C/C(O)C/C(C)=C/CC1` (stereo unspecified) [GIBBEROSENE G], the IC50 (in the assay on HepG2 [1]; in the assay on MCF7 [2]; in [3]; with A549 [4]) was more than 20 µg/mL each time. In the assay with HepG2 [7], the inhibition of growth at 20 µg/mL worked out at 23.3%.
